# High-throughput results (PubChem)
# TRAIL sens C8 = viability loss with TRAIL in NB7+C8 cells, primary screen, TRAIL sensitizer project, cell-based, ATPlite luminescence. inhibition (viability loss, TRAIL sensitization), % at 10 µM. 360,000 tested, 1% active. AID 624354, 2012;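 active means compounds causing at least 50% loss of cell viability in the single-dose screen, relative to plate controls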
# FLuc inh counter = firefly luciferase enzyme inhibitors, primary screen, artefact control for luciferase-based inhibitor screens, biochemical, luminescence, ATPLite | inhibition, % at 10 µM | 200,000 tested, 1.5% active | Luciferin 4-monooxygenase (Photinus pyralis), P08659 | 10 min;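 active means inhibition above about 50% when tested at 10 µM, limit read from the data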
# FLuc act counter = FLuc activators, initial screening, artefact control for FLuc-dependent activation tests, biochemical, ATPlite luminescence | 200,000 tested, under 10 active | ATPlite luciferase biochemical, 10 min; 0 = ATP-free wells, 1 = DMSO control | activation factor at 10 µM | AID 1027, 2008;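 active means luciferase activation factor, scaled between plate controls, of at least 2 with compound at 10 µM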
#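 Material: Luciferase/luciferin reagent mix | Doses: Test compounds dosed from 2 mM stocks in 100% DMSO | Timing: 10 min incubation after luciferase reagent addition, room temperature | Measured by: Luminescence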
# PPC-1+TRAIL kill = compounds killing PPC-1 cancer cells with TRAIL present, primary screen, TRAIL potentiator project, ATPLite luminescence, uHTS; PPC-1 cells + TRAIL, ATPLite viability luminescence; cell killing (% activity), % at 4 µM or 5 µM; 220,000 tested, 0.41% active;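 active means cell killing above 50% in the first pass at 4 µM, then a duplicate retest at 5 µM averaging 50% or more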;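 further: plate controls were cells with TRAIL plus DMSO for no effect and medium-only wells lacking cells for full effect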
# PKD1 inh = inhibitors of human PKD1 kinase, biochemical, fluorescence polarization. PKD1 kinase fluorescence polarization assay. inhibition, % (test concentration not listed). Serine/threonine-protein kinase D1 (Homo sapiens), Q15139. 200,000 tested, 0.056% active; in the data active means inhibition above about 50%
# Wee1 stabilizer = Wee1 degradation inhibitors, primary screen, cell-based, HeLa, Wee1K328M-luciferase, luminescence; Wee1-like protein kinase (Homo sapiens), P30291; HeLa Luc-Wee1K328M stability; 100% = proteasome inhibitor MG132 effect; reporter increase, % at 5 µM; 220,000 tested, 1.2% active;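 active means activation above the mean of all tested compounds plus 3 SD, set per screening run, cut at about 8.8% in these data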;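 further: cells exposed to compound for 20 h before luminescence read; 0% = DMSO alone and 100% = MG132 at 30 µM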
# Target sequence (P30291 whole entry K328M): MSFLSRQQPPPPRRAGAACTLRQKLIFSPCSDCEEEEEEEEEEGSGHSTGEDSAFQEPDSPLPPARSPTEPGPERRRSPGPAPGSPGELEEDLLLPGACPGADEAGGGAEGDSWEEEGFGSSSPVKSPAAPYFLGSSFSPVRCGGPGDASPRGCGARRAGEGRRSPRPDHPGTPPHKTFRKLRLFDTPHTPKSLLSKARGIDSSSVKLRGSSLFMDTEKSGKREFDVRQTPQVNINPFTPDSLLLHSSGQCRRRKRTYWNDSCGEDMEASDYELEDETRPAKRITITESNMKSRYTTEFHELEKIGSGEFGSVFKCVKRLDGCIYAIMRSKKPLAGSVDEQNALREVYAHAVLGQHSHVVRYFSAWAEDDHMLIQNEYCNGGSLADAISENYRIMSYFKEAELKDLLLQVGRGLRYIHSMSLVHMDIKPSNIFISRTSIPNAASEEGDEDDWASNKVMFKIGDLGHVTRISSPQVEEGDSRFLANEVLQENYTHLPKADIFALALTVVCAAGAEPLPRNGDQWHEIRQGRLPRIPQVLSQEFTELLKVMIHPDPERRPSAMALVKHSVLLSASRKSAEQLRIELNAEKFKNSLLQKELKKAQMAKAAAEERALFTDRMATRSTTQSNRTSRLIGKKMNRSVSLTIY
# An asterisk follows results filed as active; . = not tested or not shown; ! = not active in a repeat. The list is not random: actives were taken first. Their share in the collection is about 2.2%.
SMILES,TRAIL sens C8,FLuc inh counter,FLuc act counter,PPC-1+TRAIL kill,PKD1 inh,Wee1 stabilizer
COc1ccc(C(=O)NNC(=S)NC(=O)c2ccco2)cc1,14.4,10.1,0.9,18.6,-2.1,2.1
O=C1C=C(NCCc2cc(Br)c(O)c(Br)c2)C(=O)c2ncccc21,56.9*,.,.,.,.,.
CCOC(=O)CNC(=O)CSc1ccc(-c2nc3ccccc3[nH]2)cn1,-7.5,.,.,.,.,.
NC(=O)c1oc2ccccc2c1NC(=O)c1ccc([N+](=O)[O-])o1,74.4*,.,.,.,.,.
Cc1cccc(NC(=O)c2onc3c2CCCC3)c1C,21.5,29.6,0.7,-4.2,-7.9,-0.8
COc1ccc(NC(=O)N(O)C2(C#N)CCCCC2)cc1,2.7,.,.,.,.,.
O=C(CSc1nc2sc3c(c2c(=O)n1-c1ccccc1)CCCC3)N/N=C/c1ccccc1C(=O)O,-8.0,.,.,.,.,.
C(=C\c1ccc2ccccc2n1)/c1ccccc1,72.8*,.,.,43.5,.,1.8
Cc1ccc(NC2=CC(=O)C(=O)c3ccccc32)cc1,91.1*,31.2,0.7,48.9,-4.4,-0.4
Cc1cccc(-c2ccc3c(c2)C2CC3CCN2)c1 (stereo not given),9.9,.,.,.,.,.
COCCNC(=S)Nc1ccc2[nH]c(=O)[nH]c2c1,7.3,-5.6,1.1,5.1,1.4,-2.8
CCCCN(C)CCCNC(=O)/C=C1\Sc2ccccc2NC1=O,-16.5,-0.5,1,21.2,-7.3,0.8
COc1ccc(Cl)cc1NC(=O)COC(=O)C1CC(=O)N(Cc2ccccc2)C1 (stereo not given),-12.1,.,.,.,.,.
O=C(Nc1nc2ccccc2[nH]1)c1cccc(F)c1,42.9,.,.,.,.,.
CCc1nnc(NC(=O)CSc2ccc(-c3ccc(C)cc3)nn2)s1,41.6,55.2*,0.4,40.5,-5.6,-1.1
CN(c1ccccc1)S(=O)(=O)c1ccc(NC(=O)c2nc(S(C)(=O)=O)ncc2Cl)cc1,93*,.,.,.,.,.
O=C1COc2cccnc2N1,18.8,-6.6,1.1,-13.2,-1.5,9.4*!
Cc1oc(-c2ccccc2)cc1C(=O)Nc1ccccc1,-8.7,-2.4,1,4.6,-0.4,1.8
CCOC(=O)c1c(N2CCN(c3ccccc3)CC2)cc(C)nc1C,2.4,.,.,.,.,.
O=c1[nH]c(CCl)nc2cc(-c3ccc(F)cc3)sc12,81.5*,.,.,.,.,.
CC(C)(C)c1ccc(C(=O)NC(=S)Nc2nc3c(s2)CCCC3)cc1,36.5,19.6,0.8,4.1,-9.6,-3.1
NS(=O)(=O)c1ccc(NC2=CC(=O)C(=O)c3ccccc32)cc1,63.9*,.,.,.,.,.
O=C(NCCS(=O)(=O)NCc1ccccc1Cl)c1ccccc1,-6.8,.,.,.,.,.
COc1ccc2nc(C)cc(Nc3ccc(N4CCN(C)CC4)cc3)c2c1,48.8*,.,.,.,.,.
O=C(NCc1ccccc1)Nc1nnc([C@@H]2C[C@H](O)[C@@H](CO)O2)s1,-1.9,.,.,.,.,.
SMILES,TRAIL sens C8,FLuc inh counter,FLuc act counter,PPC-1+TRAIL kill,PKD1 inh,Wee1 stabilizer
CC(=O)Nc1ccc(C2=CC(=O)CC(C)(C)C2)cc1,-1.8,.,.,.,.,.
CCCNC(=O)Cn1sc2nc(C)cc(C)c2c1=O,4.3,.,.,5.8,.,2.1
Nc1ccc2c(c1)C(=O)c1ccccc1-2,-19.3,.,.,.,.,.
CN(C)/N=C/c1ccc(N2CCOCC2)cc1,15.6,63.0*,0.4,20.5,-0.9,4.5
COc1ccc(CNC(=O)C2CCN(C(=O)c3csc(Nc4ccc(C)cc4)n3)CC2)cc1,9.1,.,.,.,.,.
CC(=O)c1nccs1,-3.0,.,.,.,.,.
CCOc1ccc(C(=O)NC2=NCCS2)cc1,.,51.8*,0.5,29.2,5.7,4.9
O=C(/C=C\c1ccc(-c2ccccc2)o1)c1ccccc1,8.9,9.2,0.9,10.0,-6.7,8.8*
CNS(=O)(=O)c1cccc(C(=O)Nc2cccnc2)c1,-13.5,-8.1,1.1,6.3,-5.7,10.8*
Nc1ccccc1C(=O)/C=C/c1ccc2c(c1)OCO2,28.1,61.5*,0.4,27.9,-9.0,-3.0
CC(C)(C)c1ccc(NC(=O)Nc2ccc(F)cc2)cc1,39.3,36.3,0.6,48.2,1.9,9.6*
Cc1ccc(/C=C/C(=O)N2CCCC(C)C2)cc1 (stereo not given),37.6,74.7*,0.3,40.7,-4.5,-1.6
O=C(Nc1ccc([N+](=O)[O-])cn1)c1ccc(Br)o1,4.9,-2.0,1,16.9,-9.9,10.1*
CCOC(=O)c1sc(NC(=O)Cc2ccc(F)cc2)nc1C,-17.9,0.4,1,16.8,6.8,1.5
O=C(NC1CCCC1)C(c1ccco1)N1CCN(c2c(Cl)cncc2Cl)CC1 (stereo not given),-7.6,.,.,.,.,.
CC(C)C(=O)N1CCN(c2ccc(NC(=O)c3ccc([N+](=O)[O-])o3)cc2Cl)CC1,67.3*,-4.4,1,36.9,0.5,6.2
CC(C)c1ccccc1OCC(=O)Nc1ccc2[nH]ncc2c1,-0.4,.,.,.,.,.
Cc1cccc(NC(=O)c2onc3c2CCCC3)n1,86.1*,92.4*,0.1,80.8*,1.1,-1.0
O=C(Nc1ccccn1)c1ccc2c(=O)n3c(nc2c1)CCCCC3,60.3*,.,.,.,.,.
Cc1ccc(S(=O)(=O)N2CCN(C(=O)n3ccnc3)CC2)cc1,-5.9,.,.,.,.,.
COc1cccc(N2CCN(C(C)C(=O)NC34CC5CC(CC(C5)C3)C4)CC2)c1 (stereo not given),-10.7,.,.,.,.,.
